Reference: paper PMC3082041 (Cancer Chemotherapy and Pharmacology, 2010)

System: patients with advanced solid tumors
Test: Phase I dose escalation, drug-related adverse events
Format: in vivo, human (Japanese patients)
Outline: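 Open, non-randomised escalation in three-patient cohorts at 200, 400, 800 and 1,200 mg/m2 oral bid. Tablets taken >2 h after breakfast and supper for 28 consecutive days, with a single dose on day 1. Toxicity graded weekly by NCI-CTC v2.0. DLT: grade 3/4 non-haematologic or grade 4 haematologic toxicity. MTD: DLT in >33% within 4 weeks.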

[1] = 200 mg/m^2 bid (N = 3), G1, 28-days administration
[2] = 400 mg/m^2 bid (N = 3), G1, 28-days administration
[3] = 400 mg/m^2 bid (N = 3), G2, 28-days administration
[4] = 800 mg/m^2 bid (N = 6), G1, 28-days administration
[5] = 800 mg/m^2 bid (N = 6), G2, 28-days administration
[6] = 800 mg/m^2 bid (N = 6), G3, 28-days administration
[7] = 1,200 mg/m^2 bid (N = 3), G1, 28-days administration
[8] = 1,200 mg/m^2 bid (N = 3), G2, 28-days administration
[9] = Total, all dose levels (N = 15), 28-days administration

What does the source list for `Cc1[nH]c(/C=C2\C(=O)Nc3ccccc32)c(C)c1CCC(=O)O` [TSU-68, (Z)-3-[2,4-dimethyl-5-(2-oxo-1,2-dihydro-indol-3-ylidenemethyl)-1H-pyrrol-3-yl]-propionic acid]?
Alanine aminotransferase increased, number of patients [1]: 1; Alkaline phosphatase increased, number of patients [1]: 1; Diarrhea, number of patients [1]: 3; Face edema, number of patients [1]: 1; Fatigue, number of patients [1]: 1; Nausea, number of patients [1]: 1; Upper abdominal pain, number of patients [1]: 1; Urine discoloration, number of patients [1]: 3; Chest pain, number of patients (200 mg/m^2 bid (N = 3), G2, 28-days administration): 1; Alkaline phosphatase increased, number of patients [2]: 1; Chest pain, number of patients [2]: 1; Diarrhea, number of patients [2]: 1; Face edema, number of patients [2]: 1; Fatigue, number of patients [2]: 1; Feces discolored, number of patients [2]: 1; Urine discoloration, number of patients [2]: 3; Albumin decreased, number of patients [3]: 1; Upper abdominal pain, number of patients [3]: 1; Abdominal pain, number of patients [4]: 2; Alanine aminotransferase increased, number of patients [4]: 2; Albumin decreased, number of patients [4]: 4; Alkaline phosphatase increased, number of patients [4]: 3; Anorexia, number of patients [4]: 3; Diarrhea, number of patients [4]: 2; Face edema, number of patients [4]: 1; Fatigue, number of patients [4]: 3; Feces discolored, number of patients [4]: 6; Nausea, number of patients [4]: 2; Total protein decreased, number of patients [4]: 3; Urine discoloration, number of patients [4]: 6; Vomiting, number of patients [4]: 2; Abdominal pain, number of patients [5]: 1; Anorexia, number of patients [5]: 1; Diarrhea, number of patients [5]: 2; Fatigue, number of patients [5]: 1; Anemia, number of patients [6]: 1; Arrhythmia, number of patients [6]: 1; Thrombocytopenia, number of patients [6]: 1; Abdominal pain, number of patients [7]: 1; Alkaline phosphatase increased, number of patients [7]: 1; Anorexia, number of patients [7]: 2; Chest pain, number of patients [7]: 1; Diarrhea, number of patients [7]: 1; Face edema, number of patients [7]: 2; Fatigue, number of patients [7]: 2; Feces discolored, number of patients [7]: 3; Upper abdominal pain, number of patients [7]: 2; Urine discoloration, number of patients [7]: 3; Abdominal pain, number of patients [8]: 1; Albumin decreased, number of patients [8]: 1; Anorexia, number of patients [8]: 1; Diarrhea, number of patients [8]: 1; Fatigue, number of patients [8]: 1; Nausea, number of patients [8]: 1; Vomiting, number of patients [8]: 1; Abdominal pain, number of patients (Total (N = 5), after 28 days): 1; Abdominal pain, patients (%) (Total (N = 5), after 28 days): (20) %; Alanine aminotransferase increased, number of patients (Total (N = 5), after 28 days): 3; Alkaline phosphatase increased, number of patients (Total (N = 5), after 28 days): 2; Anorexia, number of patients (Total (N = 5), after 28 days): 1; Anorexia, patients (%) (Total (N = 5), after 28 days): (20) %; Arrhythmia, number of patients (Total (N = 5), after 28 days): 1; Arrhythmia, patients (%) (Total (N = 5), after 28 days): (20) %; Chest pain, number of patients (Total (N = 5), after 28 days): 2; Diarrhea, number of patients (Total (N = 5), after 28 days): 3; Face edema, number of patients (Total (N = 5), after 28 days): 3; Fatigue, number of patients (Total (N = 5), after 28 days): 4; Fatigue, patients (%) (Total (N = 5), after 28 days): (80) %; Feces discolored, number of patients (Total (N = 5), after 28 days): 4; Feces discolored, patients (%) (Total (N = 5), after 28 days): (80) %; Nausea, number of patients (Total (N = 5), after 28 days): 1; Nausea, patients (%) (Total (N = 5), after 28 days): (20) %; Urine discoloration, number of patients (Total (N = 5), after 28 days): 5; Urine discoloration, patients (%) (Total (N = 5), after 28 days): (100) %; Vomiting, number of patients (Total (N = 5), after 28 days): 1; Vomiting, patients (%) (Total (N = 5), after 28 days): (20) %; Abdominal pain, number of patients [9]: 5; Abdominal pain, patients (%) [9]: (33) %; Alanine aminotransferase increased, number of patients [9]: 3; Alanine aminotransferase increased, patients (%) [9]: (20) %; Albumin decreased, number of patients [9]: 6; Alkaline phosphatase increased, number of patients [9]: 6; Anemia, number of patients [9]: 1; Arrhythmia, number of patients [9]: 1; Chest pain, number of patients [9]: 3; Chest pain, patients (%) [9]: (20) %; Face edema, number of patients [9]: 5; Face edema, patients (%) [9]: (33) %; Fatigue, number of patients [9]: 9; Nausea, number of patients [9]: 4; Thrombocytopenia, number of patients [9]: 1; Total protein decreased, number of patients [9]: 3; Total protein decreased, patients (%) [9]: (20) %; Upper abdominal pain, number of patients [9]: 4; Urine discoloration, number of patients [9]: 15; Urine discoloration, patients (%) [9]: (100) %; Vomiting, number of patients [9]: 3; Vomiting, patients (%) [9]: (20) %; recommended dose for further studies (continuous oral bid between meals): less than 800 mg/m^2 bid; tolerable dose for continuing treatment (oral bid between meals): ≤ 800 mg/m^2 bid; acceptable dosage level in daily administration (oral, between meals, estimated): 800 mg/m^2 bid
